Source: ChEMBL document CHEMBL1124549, “N-azamonobactams. 2. Synthesis of some N-iminoacetic acid and N-glycyl analogues” (1989)
In brackets after ≈: the same amount, converted by molar mass.

How the values were obtained:
Format in all cases: functional
Providencia stuartii = experiment: In vitro antibacterial activity against CMC-83-3 strain of Providencia stuartii
How it was run: (§1)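 Agar dilution on Mueller-Hinton agar holding 2-fold decreasing drug concentrations. Agar surfaces were spot-inoculated with (1-5) × 10^4 CFU per strain using a replicating device. Plates were incubated 18 h at 35 °C. MIC was recorded as the lowest concentration inhibiting growth of the strain.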

Morganella morganii [1] = experiment: In vitro antibacterial activity against CMC-84-38 strain of Morganella morganii; how it was run: as §1
Escherichia coli [2] = experiment: In vitro antibacterial activity against CMC-84-50 strain of Escherichia coli; how it was run: as §1
Klebsiella pneumoniae [3] = experiment: In vitro antibacterial activity against CMC-84-31 strain of Klebsiella pneumoniae; how it was run: as §1
Klebsiella pneumoniae [4] = experiment: In vitro antibacterial activity against MOR-84-24 strain of Klebsiella pneumoniae; how it was run: as §1
Enterobacter cloacae [5] = experiment: In vitro antibacterial activity against K-84-10 strain of Enterobacter cloacae
Enterobacter cloacae [6] = experiment: In vitro antibacterial activity against MOR-84-30 strain of Enterobacter cloacae
Serratia marcescens [7] = experiment: In vitro antibacterial activity against CMC-83-74 strain of Serratia marcescens; how it was run: as §1
Escherichia coli [8] = experiment: In vitro antibacterial activity against MOR-84-20 strain of Escherichia coli; how it was run: as §1
Escherichia coli [9] = experiment: In vitro antibacterial activity against ATCC 25922 strain of Escherichia coli; how it was run: as §1
Escherichia coli [10] = experiment: In vitro antibacterial activity against VGH-84-19 strain of Escherichia coli; how it was run: as §1
Klebsiella pneumoniae [11] = experiment: In vitro antibacterial activity against IO-83-5 strain of Klebsiella pneumoniae; how it was run: as §1
Citrobacter koseri = experiment: In vitro antibacterial activity against J-82-24 strain of Citrobacter diversus; how it was run: as §1
Serratia marcescens [12] = experiment: In vitro antibacterial activity against MOR-84-41 strain of Serratia marcescens; how it was run: as §1
Enterobacter cloacae [13] = experiment: In vitro antibacterial activity against VGH-84-39 strain of Enterobacter cloacae
Morganella morganii [14] = experiment: In vitro antibacterial activity against MOR-84-45 strain of Morganella morganii; how it was run: as §1
Morganella morganii [15] = experiment: In vitro antibacterial activity against VGH-84-12 strain of Morganella morganii; how it was run: as §1
[16] = In vitro antibacterial activity against IO-83-21 strain of Proteus rettgeri; conditions: Providencia rettgeri; how it was run: as §1
Serratia marcescens [17] = experiment: In vitro antibacterial activity against IO-83-63 strain of Serratia marcescens; how it was run: as §1

| MIC (Providencia stuartii) [mg/L] | MIC (Morganella morganii [1]) [mg/L] | MIC (Escherichia coli [2]) [mg/L] | MIC (Klebsiella pneumoniae [3]) [mg/L] | MIC (Klebsiella pneumoniae [4]) [mg/L] | MIC (Enterobacter cloacae [5]) [mg/L] | MIC (Enterobacter cloacae [6]) [mg/L] | MIC (Serratia marcescens [7]) [mg/L] | MIC (Escherichia coli [8]) [mg/L] | MIC (Escherichia coli [9]) [mg/L] | MIC (Escherichia coli [10]) [mg/L] | MIC (Klebsiella pneumoniae [11]) [mg/L] | MIC (Citrobacter koseri) [mg/L] | MIC (Serratia marcescens [12]) [mg/L] | MIC (Enterobacter cloacae [13]) [mg/L] | MIC (Morganella morganii [14]) [mg/L] | MIC (Morganella morganii [15]) [mg/L] | MIC [16] [mg/L] | MIC (Serratia marcescens [17]) [mg/L] | SMILES |
| --- | --- | --- | --- | --- | --- | --- | --- | --- | --- | --- | --- | --- | --- | --- | --- | --- | --- | --- | --- |
| 2 (≈ 5.88 µM) | 8 (≈ 23.5 µM) | 2 (≈ 5.88 µM) | 2 (≈ 5.88 µM) | 8 (≈ 23.5 µM) | 4 (≈ 11.8 µM) | 32 (≈ 94 µM) | 16 (≈ 47 µM) | 2 (≈ 5.88 µM) | 8 (≈ 23.5 µM) | 2 (≈ 5.88 µM) | 4 (≈ 11.8 µM) | 4 (≈ 11.8 µM) | 4 (≈ 11.8 µM) | 8 (≈ 23.5 µM) | 16 (≈ 47 µM) | 4 (≈ 11.8 µM) | 0.12 (≈ 0.353 µM) | 8 (≈ 23.5 µM) | CO/N=C(/C(=O)NC1CN(/N=C/C(=O)O)C1=O)c1csc(N)n1 (stereo unspecified) |
| > 128 | > 128 | > 128 | > 128 | > 128 | > 128 | > 128 | > 128 | > 128 | > 128 | > 128 | > 128 | > 128 | > 128 | > 128 | > 128 | > 128 | 64 (≈ 187 µM) | > 128 | CO/N=C(/C(=O)NC1CN(NCC(=O)O)C1=O)c1csc(N)n1 (stereo unspecified) |
| 32 (≈ 83.7 µM) | 32 (≈ 83.7 µM) | 4 (≈ 10.5 µM) | 8 (≈ 20.9 µM) | 16 (≈ 41.8 µM) | 8 (≈ 20.9 µM) | 64 (≈ 167 µM) | 128 (≈ 335 µM) | 8 (≈ 20.9 µM) | 8 (≈ 20.9 µM) | 8 (≈ 20.9 µM) | 8 (≈ 20.9 µM) | 16 (≈ 41.8 µM) | 32 (≈ 83.7 µM) | 16 (≈ 41.8 µM) | 128 (≈ 335 µM) | 64 (≈ 167 µM) | 0.5 (≈ 1.31 µM) | 32 (≈ 83.7 µM) | C=CCOC(=O)CNN1CC(NC(=O)/C(=N/OC)c2csc(N)n2)C1=O (stereo unspecified) |

| SMILES | MIC (Providencia stuartii) [mg/L] | MIC (Morganella morganii [1]) [mg/L] | MIC (Escherichia coli [2]) [mg/L] | MIC (Klebsiella pneumoniae [3]) [mg/L] | MIC (Klebsiella pneumoniae [4]) [mg/L] | MIC (Enterobacter cloacae [5]) [mg/L] | MIC (Enterobacter cloacae [6]) [mg/L] | MIC (Serratia marcescens [7]) [mg/L] | MIC (Escherichia coli [8]) [mg/L] | MIC (Escherichia coli [9]) [mg/L] | MIC (Escherichia coli [10]) [mg/L] | MIC (Klebsiella pneumoniae [11]) [mg/L] | MIC (Citrobacter koseri) [mg/L] | MIC (Serratia marcescens [12]) [mg/L] | MIC (Enterobacter cloacae [13]) [mg/L] | MIC (Morganella morganii [14]) [mg/L] | MIC (Morganella morganii [15]) [mg/L] | MIC [16] [mg/L] | MIC (Serratia marcescens [17]) [mg/L] |
| --- | --- | --- | --- | --- | --- | --- | --- | --- | --- | --- | --- | --- | --- | --- | --- | --- | --- | --- | --- |
| C[C@H]1[C@H](NC(=O)/C(=N\OC(C)(C)C(=O)O)c2csc(N)n2)C(=O)N1S(=O)(=O)O [AZTREONAM] | 0.015 (≈ 0.0344 µM) | 0.015 (≈ 0.0344 µM) | 0.06 (≈ 0.138 µM) | 0.03 (≈ 0.0689 µM) | 0.06 (≈ 0.138 µM) | – | – | 0.25 (≈ 0.574 µM) | 0.06 (≈ 0.138 µM) | 0.06 (≈ 0.138 µM) | 0.06 (≈ 0.138 µM) | – | 0.03 (≈ 0.0689 µM) | 0.06 (≈ 0.138 µM) | – | 0.015 (≈ 0.0344 µM) | 0.03 (≈ 0.0689 µM) | 0.002 (≈ 0.00459 µM) | – |
